Test results taken from ChEMBL document CHEMBL2375261, “Glycyrrhetinic acid and its analogs: a new class of antifilarial agents” (Bioorg Med Chem Lett, 2013).
Converted amounts (≈) assume the structure as drawn. The source made the active and inactive calls. The calls are words filed in the database; no cut-off is given here.

What was measured:
Brugia malayi [1] = assay: Antifilarial activity against microfilariae Brugia malayi assessed as inhibition of motility after 24 hrs by microscopic analysis; assay type: functional, organism-based; details: for IC50: Brugia malayi, 24 h
Outline: (§1)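 In vitro, female adult worms and microfilariae of Brugia malayi were scored for motility. LC100 is the concentration giving 100% motility inhibition, which is taken as parasite death. IC50 is the concentration giving 50% motility inhibition. Adult worms were also run in a parallel MTT reduction assay, reported as mean % inhibition.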

Brugia malayi [2] = assay: Antifilarial activity against female adult Brugia malayi assessed as inhibition of motility after 24 hrs by microscopic analysis; assay type: functional, organism-based; details: for IC50: Brugia malayi, 24 h; outline: as §1
Brugia malayi [3] = assay: Antifilarial activity against female adult Brugia malayi assessed as inhibition of MTT reduction at LC100 concentration after 24 hrs; assay type: functional
Brugia malayi [4] = assay: Antifilarial activity against adult Brugia malayi infected in jirds assessed as reduction in worms recovered from host at 25 mg/kg, sc qd for 5 days measured after 56 days relative to control; assay type: functional, organism-based; design: dose 25 mg/kg
Outline: (§2)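 Jirds (Meriones unguiculatus) infected with B. malayi were dosed s.c. once daily for 5 days, at 100 mg/kg or, for the reference drug, 25 mg/kg; vehicle-treated animals served as controls (4–6 animals per group). Microfilariae in the peritoneal cavity were assessed on days 7/8 after treatment began. Recovered adult worms were counted as % inhibition over untreated control, with % sterile females scored. Data are mean ± SD, compared by Student's t test.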

Brugia malayi [5] = assay: Antifilarial activity against adult Brugia malayi infected in jirds assessed as decrease in microfilarial activity isolated from host peritoneal cavity at 25 mg/kg, sc qd for 5 days measured after 7 to 8 days; assay type: functional, organism-based; design: dose 25 mg/kg; outline: as §2
[6] = Selectivity index, ratio of CC50 for african green monkey Vero cells to IC50 for female adult Brugia malayi; assay type: functional
Outline: (§3)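 Selectivity index was calculated as CC50 (concentration killing 50% of cells) divided by the motility IC50 (concentration giving 50% motility inhibition). This was done separately for female adult worms and for microfilariae of B. malayi.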

Brugia malayi [7] = assay: Antifilarial activity adult against Brugia malayi infected in jirds assessed as sterile female worms recovered from host at 25 mg/kg, sc qd for 5 days measured after 56 days relative to control; assay type: functional; details: route subcutaneous; outline: as §2
[8] = Selectivity index, ratio of CC50 for african green monkey Vero cells to IC50 for microfilariae Brugia malayi; assay type: functional; outline: as §3
[9] = Cytotoxicity against african green monkey Vero cells; assay type: cell-based; details: chlorocebus sabaeus
Brugia malayi [10] = assay: Antifilarial activity against adult Brugia malayi infected in jirds assessed as sterile female worms recovered from host at 100 mg/kg, sc qd for 5 days measured after 56 days relative to control; assay type: functional; details: route subcutaneous; outline: as §2
Brugia malayi [11] = assay: Ratio of diethylcarbamazine citrate LC100 to compound LC100 for female adult Brugia malayi; assay type: functional
Meriones unguiculatus = assay: Toxicity against jird infected with adult Brugia malayi assessed as behavioural change at 100 mg/kg, sc qd for 5 days measured up to 56 days; assay type: organism-based; design: dose 100 mg/kg, route subcutaneous; details: gerbil, in vivo
Brugia malayi [12] = assay: Ratio of diethylcarbamazine citrate IC50 to compound IC50 for microfilariae Brugia malayi; assay type: functional
Brugia malayi [13] = assay: Antifilarial activity against adult Brugia malayi infected in jirds assessed as decrease in microfilarial activity isolated from host peritoneal cavity at 100 mg/kg, sc qd for 5 days measured after 7 to 8 days; assay type: functional, organism-based; design: dose 100 mg/kg; outline: as §2
Brugia malayi [14] = assay: Antifilarial activity against adult Brugia malayi infected in jirds assessed as reduction in worms recovered from host at 100 mg/kg, sc qd for 5 days measured after 56 days relative to control; assay type: functional; design: scale not given: the % may be the effect or the level left; outline: as §2
Brugia malayi [15] = assay: Ratio of diethylcarbamazine citrate IC50 to compound IC50 for female adult Brugia malayi; assay type: functional

CC1(C)[C@@H](O)CC[C@]2(C)[C@H]3C(=O)C=C4[C@@H]5C[C@@](C)(C(=O)O)CC[C@]5(C)CC[C@@]4(C)[C@]3(C)CC[C@@H]12 [ENOXOLONE]
LC100 (Brugia malayi [1]): 12.5 µM
IC50 (Brugia malayi [1]): 1.2 µM
LC100 (Brugia malayi [2]): >100 µM
inhibition (INH) (Brugia malayi [3]): 21.71%

CCN(CC)C(=O)N1CCN(C)CC1.O=C(O)CC(O)(CC(=O)O)C(=O)O [DIETHYLCARBAMAZINE CITRATE]
Activity (Brugia malayi [4]): inactive
LC100 (Brugia malayi [1]): 500 µM
IC50 (Brugia malayi [1]): 354 µM
Activity (Brugia malayi [5]): inactive
LC100 (Brugia malayi [2]): 800 µM
IC50 (Brugia malayi [2]): 289 µM
Ratio CC50/IC50 [6]: 31.5
inhibition (INH) (Brugia malayi [3]): 64%
Activity (Brugia malayi [7]): 11%
Ratio CC50/IC50 [8]: 25.7
CC50 [9]: 9100 µg/mL

COC(=O)[C@@]1(C)CC[C@]2(C)CC[C@]3(C)C(=CC(=O)[C@@H]4[C@@]5(C)CC[C@H](OC(C)=O)C(C)(C)[C@@H]5CC[C@]43C)[C@@H]2C1
LC100 (Brugia malayi [1]): 25 µM
IC50 (Brugia malayi [1]): 2.21 µM
LC100 (Brugia malayi [2]): >100 µM
inhibition (INH) (Brugia malayi [3]): 7.47%
Ratio CC50/IC50 [8]: 3.58
CC50 [9]: 7.92 µg/mL (≈ 15 µM)

CCOC(=O)[C@@]1(C)CC[C@]2(C)CC[C@]3(C)C(=CC(=O)[C@@H]4[C@@]5(C)CC[C@H](OC(C)=O)C(C)(C)[C@@H]5CC[C@]43C)[C@@H]2C1
LC100 (Brugia malayi [1]): 50 µM
IC50 (Brugia malayi [1]): 8.84 µM
LC100 (Brugia malayi [2]): >100 µM
inhibition (INH) (Brugia malayi [3]): 28.78%
Ratio CC50/IC50 [8]: 1.16
CC50 [9]: 10.3 µg/mL (≈ 19 µM)

CC(=O)O[C@H]1CC[C@]2(C)[C@H]3C(=O)C=C4[C@@H]5C[C@@](C)(C(=O)NCc6ccccc6)CC[C@]5(C)CC[C@@]4(C)[C@]3(C)CC[C@H]2C1(C)C
LC100 (Brugia malayi [1]): 50 µM
IC50 (Brugia malayi [1]): 2.21 µM
LC100 (Brugia malayi [2]): 25 µM
IC50 (Brugia malayi [2]): 8.84 µM
Activity (Brugia malayi [10]): 11%
Ratio (Brugia malayi [11]): 32
Activity (Meriones unguiculatus): Non-toxic
Ratio CC50/IC50 [6]: 66.02
inhibition (INH) (Brugia malayi [3]): 48.79%
Ratio IC50 (Brugia malayi [12]): 160
Ratio CC50/IC50 [8]: 264.06
Activity (Brugia malayi [13]): inactive
CC50 [9]: 584 µg/mL (≈ 970 µM)
Activity (Brugia malayi [14]; route subcutaneous): 54.21%

CCCCCCCCCCCC(=O)O[C@H]1CC[C@]2(C)[C@H]3C(=O)C=C4[C@@H]5C[C@@](C)(C(=O)O)CC[C@]5(C)CC[C@@]4(C)[C@]3(C)CC[C@H]2C1(C)C
LC100 (Brugia malayi [1]): >100 µM
LC100 (Brugia malayi [2]): >100 µM
inhibition (INH) (Brugia malayi [3]): 10.69%

CCCCCCCCNC(=O)[C@@]1(C)CC[C@]2(C)CC[C@]3(C)C(=CC(=O)[C@@H]4[C@@]5(C)CC[C@H](OC(C)=O)C(C)(C)[C@@H]5CC[C@]43C)[C@@H]2C1
LC100 (Brugia malayi [1]): 100 µM
IC50 (Brugia malayi [1]): 42 µM
LC100 (Brugia malayi [2]): 100 µM
IC50 (Brugia malayi [2]): 17.7 µM
Activity (Brugia malayi [10]): 5%
Ratio IC50 (Brugia malayi [15]): 16
Ratio (Brugia malayi [11]): 8
Ratio CC50/IC50 [6]: 6.01
inhibition (INH) (Brugia malayi [3]): 52.15%
Ratio CC50/IC50 [8]: 2.53
Activity (Brugia malayi [13]): inactive
CC50 [9]: 106 µg/mL (≈ 170 µM)
Activity (Brugia malayi [14]): inactive

CC(=O)O[C@H]1CC[C@]2(C)[C@H]3C(=O)C=C4[C@@H]5C[C@@](C)(C(=O)O)CC[C@]5(C)CC[C@@]4(C)[C@]3(C)CC[C@H]2C1(C)C [ACETOXOLONE]
LC100 (Brugia malayi [1]): >100 µM
LC100 (Brugia malayi [2]): >100 µM
inhibition (INH) (Brugia malayi [3]): 9.45%
